Article PMC12705676 (Scientific Reports, 2025)
Entries after “also recorded” stand apart in the source; their conditions may differ.

Legend:
[1] = tested on: PC-3 (human prostate cancer); test: SRB cytotoxicity assay, PC-3 cells; format: cell-based; conditions: for IC50: Homo sapiens, PC-3, 72 h, read-out: IC50 PC-3; for Selectivity index (SI) PC-3: IC50 in GES-1 / IC50 in PC-3
Procedure, shortened: (§1)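 Cells plated at 3 × 10³ per well and left 24 h to attach at 37 °C, 5% CO₂. Test compound at 0–100 µM from ethanol stocks (1% final ethanol) for 72 h. Fixation in TCA (10% final), staining with 0.1% SRB, dye solubilized in 10 mM Tris, A540. Viability relative to 1% ethanol vehicle. IC50 from a four-parameter logistic fit with 95% CI; triplicate, three independent runs, mean ± SD. SI = IC50 in GES-1 divided by IC50 in the cancer line.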

[2] = tested on: HT-29 (human colorectal adenocarcinoma); test: SRB cytotoxicity assay, HT-29 cells; format: cell-based; conditions: for IC50: Homo sapiens, HT-29, 72 h, read-out: IC50 HT-29; for Selectivity index (SI) HT-29: IC50 in GES-1 / IC50 in HT-29
Procedure, shortened: as §1

[3] = tested on: AGS (human gastric adenocarcinoma); test: SRB cytotoxicity assay, AGS cells; format: cell-based; conditions: for IC50: Homo sapiens, AGS, 72 h, read-out: IC50 AGS; for Selectivity index (SI) AGS: IC50 in GES-1 / IC50 in AGS
Procedure, shortened: as §1

[4] = ABTS radical scavenging assay; format: biochemical; conditions: concentration to scavenge 50% of radicals, mean ± SD; for IC50: read-out: ABTS IC50
Procedure, shortened: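 ABTS radical cation generated by reacting ABTS with potassium persulfate, then diluted to an absorbance of about 0.700 at 732 nm. Test compound at several concentrations was mixed with the ABTS⁺ solution and the fall in absorbance recorded. Percent scavenging was calculated against a solvent control, with ascorbic acid as reference antioxidant. Three independent experiments in triplicate, mean ± SD.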

Hemolysis assay = format: cell-based, human; conditions: human, washed human red blood cells, Hemolysis (%), 30 min, 37 °C
Procedure, shortened: (§2)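 Donor blood was collected in EDTA. RBCs were pelleted at 500 × g for 10 min, washed three times in PBS and resuspended in PBS. Cells were exposed to test compound at 10–300 µg/mL for 30 min at 37 °C with gentle agitation, then spun at 1000 × g for 5 min; supernatant hemoglobin was read at 540 nm. Deionized water defined 100% and PBS 0% hemolysis. Triplicate, three independent repeats.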

human erythrocytes = test: Hemolysis assay; format: cell-based; conditions: for Hemolysis (%): 30 min, 37 °C; for Hemolysis, result in words: 10–300 µg/mL
Procedure, shortened: as §2

[5] = DPPH radical scavenging assay; format: biochemical; conditions: concentration to scavenge 50% of radicals, 15 min, mean ± SD
Procedure, shortened: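 Test compound solutions (5–400 µg/mL, concentration before mixing) were added to 50 µM ethanolic DPPH and kept 15 min at room temperature in the dark, then read at 517 nm. A blank with solvent in place of compound served as control. IC50 came from linear regression of % scavenging against concentration. Three independent experiments in triplicate, mean ± SD.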

[6] = tested on: mitochondrial membrane permeability of cancer cell line; test: Mitochondrial membrane permeability by flow cytometry; format: cell-based, human; conditions: 48 h, Rhodamine 123, flow cytometry

Row | Compound | IC50 [4] | IC50 [1] | IC50 [2] | IC50 [3] | Selectivity index (SI) AGS [3] | hemolysis at 30 min, 10 µg/mL (Hemolysis assay) | hemolysis at 30 min, 25 µg/mL (Hemolysis assay) | hemolysis at 30 min, 50 µg/mL (Hemolysis assay) | hemolysis at 30 min, 100 µg/mL (Hemolysis assay) | hemolysis at 30 min, 200 µg/mL (Hemolysis assay) | hemolysis at 30 min, 300 µg/mL (Hemolysis assay) | other results
1 | O=c1[nH]cc(F)c(=O)[nH]1 [Compound 5-FU, 5-fluorouracil, reference compound] | – | 16.4 ± 0.6 µM | 2.9 ± 0.7 µM | 56.1 ± 0.5 µM | 2.5 | – | – | – | – | – | – | Selectivity index (SI) HT-29 [2]: 48.3
2 | CC12CCC(CC1=O)C2(C)C (stereo not drawn) [Compound 1, camphor, reference compound] | > 2630 µM | > 100 µM | > 100 µM | > 100 µM | – | – | – | – | – | 9.67% | 10.1% | ABTS IC50 [4]: inactive; Hemolysis (%) (human erythrocytes; 10 µg/mL): 0%; Hemolysis (%) (human erythrocytes; 25 µg/mL): 0.06%; Hemolysis (%) (human erythrocytes; 50 µg/mL): 3.11%; Hemolysis (%) (human erythrocytes; 100 µg/mL): 4.80%; DPPH IC50 [5]: inactive
3 | CC1(C)C2CC[C@]1(C)C(=O)/C2=C/c1ccco1 [Compound 3, (1S,3E)-3-[(furan-2-yl)methylidene]-1,7,7-trimethylbicyclo[2.2.1]heptan-2-one] | 953 ± 1.5 µM | > 100 µM | > 100 µM | 99.9 ± 0.2 µM | 1.85 | 6.75% | 8.31% | 17.9% | 23.6% | 28.2% | 35.3% | Hemolysis, result in words (human erythrocytes): concentration dependent increase in hemolysis; Effect on mitochondrial membrane potential [6]: loss of the mitochondrial membrane potential
4 | CC1(C)C2CC[C@@]1(C)C(=O)/C2=C/c1cc2ccccc2o1 [Compound 10, (1R,3E)-3-[(1-benzofuran-2-yl)methylidene]-1,7,7-trimethylbicyclo[2.2.1]heptan-2-one] | 1146 ± 3.7 µM | > 100 µM | > 100 µM | > 100 µM | – | 0% | 0.38% | 3.12% | 5.84% | 6.16% | 8.05% | –
5 | Triton X-100 [Triton X-100 1%, reference compound] | – | – | – | – | – | – | – | – | – | – | – | Hemolysis (%) (human erythrocytes; 10 µg/mL): 100%; Hemolysis (%) (human erythrocytes; 25 µg/mL): 100%; Hemolysis (%) (human erythrocytes; 50 µg/mL): 100%; Hemolysis (%) (human erythrocytes; 100 µg/mL): 100%; Hemolysis (%) (human erythrocytes; 200 µg/mL): 100%; Hemolysis (%) (human erythrocytes; 300 µg/mL): 100%
6 | COc1cccc2c1C(=O)c1c(O)c3c(c(O)c1C2=O)C[C@@](O)(C(C)=O)C[C@@H]3O[C@H]1C[C@H](N)[C@H](O)[C@H](C)O1 [Daunorubicin, reference compound] | – | 10.4 ± 0.4 µM | 15.1 ± 0.5 µM | 13 ± 0.3 µM | 27.1 | – | – | – | – | – | – | Selectivity index (SI) PC-3 [1]: 33.9; Selectivity index (SI) HT-29 [2]: 23.3
7 | CC1(C)C2CC[C@@]1(C)C(=O)/C2=C/c1cccs1 [Compound 6, (1R,3E)-1,7,7-trimethyl-3-[(thiophen-2-yl)methylidene]bicyclo[2.2.1]heptan-2-one] | 1082 ± 1.7 µM | > 100 µM | > 100 µM | > 100 µM | – | 6.36% | 7.07% | 16.8% | 21.6% | 26.7% | 29% | Hemolysis, result in words (human erythrocytes): concentration dependent increase in hemolysis
8 | CC1(C)C2CC[C@@]1(C)C(=O)/C2=C/c1ccsc1 [Compound 12, (1R,3E)-1,7,7-trimethyl-3-[(thiophen-3-yl)methylidene]bicyclo[2.2.1]heptan-2-one] | 1025 ± 3.5 µM | – | – | – | – | 5.9% | 6.81% | 7.92% | 9.41% | 10.2% | 12.5% | Hemolysis, result in words (human erythrocytes): concentration dependent increase in hemolysis

Continued by falling IC50 [4], values first:

Row | IC50 [4] | Compound | IC50 [1] | IC50 [2] | IC50 [3] | Selectivity index (SI) AGS [3] | hemolysis at 30 min, 10 µg/mL (Hemolysis assay) | hemolysis at 30 min, 25 µg/mL (Hemolysis assay) | hemolysis at 30 min, 50 µg/mL (Hemolysis assay) | hemolysis at 30 min, 100 µg/mL (Hemolysis assay) | hemolysis at 30 min, 200 µg/mL (Hemolysis assay) | hemolysis at 30 min, 300 µg/mL (Hemolysis assay) | other results
9 | 1396 ± 3.8 µM | CC1(C)C2CC[C@]1(C)C(=O)/C2=C/c1ccsc1 [Compound 11, (1S,3E)-1,7,7-trimethyl-3-[(thiophen-3-yl)methylidene]bicyclo[2.2.1]heptan-2-one] | – | – | – | – | 0% | 0.77% | 5.25% | 7.2% | 11.2% | 13.2% | –
10 | 1344 ± 3.4 µM | CC1(C)C2CC[C@@]1(C)C(=O)/C2=C/c1ccoc1 [Compound 8, (1R,3E)-3-[(furan-3-yl)methylidene]-1,7,7-trimethylbicyclo[2.2.1]heptan-2-one] | > 100 µM | > 100 µM | > 100 µM | – | 0% | 2.53% | 6.29% | 8.5% | 9.74% | 12.2% | –
11 | 1301 ± 2.4 µM | CC1(C)C2CC[C@]1(C)C(=O)/C2=C/c1cccs1 [Compound 5, (1S,3E)-1,7,7-trimethyl-3-[(thiophen-2-yl)methylidene]bicyclo[2.2.1]heptan-2-one] | 63.57 ± 0.6 µM | 87.5 ± 0.5 µM | 43.2 ± 0.3 µM | 4.2 | 0% | 0% | 1.1% | 3.11% | 7.4% | 13.8% | Selectivity index (SI) PC-3 [1]: 3.0; Effect on mitochondrial membrane potential [6]: loss of the mitochondrial membrane potential; Selectivity index (SI) HT-29 [2]: 2.1
12 | 1046 ± 3.3 µM | CC1(C)C2CC[C@]1(C)C(=O)/C2=C/c1ccoc1 [Compound 7, (1S,3E)-3-[(furan-3-yl)methylidene]-1,7,7-trimethylbicyclo[2.2.1]heptan-2-one] | > 100 µM | > 100 µM | > 100 µM | – | 0% | 0% | 0% | 1.81% | 3.12% | 5.97% | –
13 | 1004 ± 2 µM | CC1(C)C2CC[C@@]1(C)C(=O)/C2=C/c1ccco1 [Compound 4, (1R,3E)-3-[(furan-2-yl)methylidene]-1,7,7-trimethylbicyclo[2.2.1]heptan-2-one] | > 100 µM | > 100 µM | > 100 µM | – | 15.7% | 18.2% | 20.1% | 31.8% | 41.5% | 49.7% | Hemolysis, result in words (human erythrocytes): concentration dependent increase in hemolysis; also recorded: significant hemolysis
14 | 954.7 ± 2.7 µM | CC1(C)C2CC[C@]1(C)C(=O)/C2=C/c1cc2ccccc2o1 [Compound 9, (1S,3E)-3-[(1-benzofuran-2-yl)methylidene]-1,7,7-trimethylbicyclo[2.2.1]heptan-2-one] | 97 ± 0.2 µM | 76.3 ± 0.2 µM | 31.8 ± 0.4 µM | 7.0 | 2.01% | 3.31% | 6.36% | 8.05% | 12.9% | 13.4% | Selectivity index (SI) PC-3 [1]: 2.3; Effect on mitochondrial membrane potential [6]: loss of the mitochondrial membrane potential; Selectivity index (SI) HT-29 [2]: 3.0
15 | 141 ± 3.5 µM | O=C1O[C@H]([C@@H](O)CO)C(O)=C1O [AA, Ascorbic acid, reference compound] | – | – | – | – | – | – | – | – | – | – | –
